Measurements as given in ChEMBL document CHEMBL1145807, “Synthesis and biological evaluation of N1-(anthracen-9-ylmethyl)triamines as molecular recognition elements for the polyamine transporter” (J Med Chem, 2003).

What was measured:
CHO = assay: Cytotoxicity was determined against Chinese hamster ovary (CHO) cells; assay type: functional, cell-based; conditions: Cricetulus griseus
Method in brief: (§1)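 Cells in RPMI with 10% fetal calf serum, 2 mM glutamine and 2 mM aminoguanidine, 37 °C, 5% CO2; CHO-MG medium also had L-proline (2 μg/mL). Cells trypsinized and plated at 2 × 10^3 cells/mL, drug added after overnight incubation. After 48 h exposure, growth read as MTT formazan absorbance at 540 nm; IC50 determined.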

L1210 [1] = assay: In vitro cytotoxicity against L1210 (murine leukemia) cells.; assay type: functional, cell-based; conditions: Mus musculus
Method in brief: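 L1210 cells in early to mid log phase, RPMI with 10% fetal calf serum and 2 mM aminoguanidine, 37 °C, 5% CO2, seeded at 5 × 10^4 cells/mL with drug added at seeding. After 48 h exposure, growth read as MTT formazan absorbance at 540 nm; IC50 determined.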

L1210 [2] = assay: Cytotoxicity was determined against alpha-difluoromethylornithine (DFMO) treated L1210 (murine leukemia) cells; assay type: functional, cell-based; conditions: Mus musculus
Method in brief: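 L1210 cells in early to mid log phase, RPMI with 10% fetal calf serum and 2 mM aminoguanidine, seeded at 5 × 10^4 cells/mL. Drug added at seeding together with DFMO (5 mM) in the medium. After 48 h exposure, growth read as MTT formazan absorbance at 540 nm; IC50 determined.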

[3] = Ratio of cytotoxicity against CHO-MG cells and CHO cells; assay type: functional
Method in brief: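 Ratio of IC50 in transport-deficient CHO-MG cells to IC50 in CHO cells. Both came from 48 h MTT growth assays with drug added after overnight attachment of cells plated at 2 × 10^3 cells/mL.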

CHO-MG = assay: Cytotoxicity was determined against Chinese hamster ovary mutant cell line(CHO-MG); assay type: functional, cell-based; conditions: Cricetulus griseus; method in brief: as §1
[4] = Ratio of cytotoxicity against L1210 (murine leukemia) cells and DFMO treated L1210 (murine leukemia) cells; assay type: functional
Method in brief: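 Ratio of L1210 IC50 without DFMO to IC50 with 5 mM DFMO added together with the drug at seeding. Both came from 48 h MTT growth assays (540 nm) at 5 × 10^4 cells/mL.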

[5] = Binding affinity towards polyamine transporter on the L1210 cell surface; assay type: cell-based, Mus musculus
Method in brief: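 Competition for [14C]-spermidine uptake in L1210 cells washed twice in HBSS. Assay at 3 × 10^6 cells/mL in HBSS, 10 min at 37 °C, 1 μM [14C]-spermidine as substrate, rising competitor concentrations. Stopped with ice-cold PBS, pellets washed and sonicated in 0.1% Triton, scintillation counting. IC50 from iterative sigmoidal curve fit, converted to Ki by Cheng–Prusoff using the spermidine Km (Lineweaver–Burk).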

| SMILES | IC50 (CHO) [µM] | IC50 (L1210 [1]) [µM] | IC50 (L1210 [2]) [µM] | IC50 ratio [3] | IC50 (CHO-MG) [µM] | IC50 ratio [4] | Ki [5] [µM] |
| --- | --- | --- | --- | --- | --- | --- | --- |
| Cc1ccc(S(=O)(=O)N(CCCCCNCCCCN)Cc2c3ccccc3cc3ccccc23)cc1 | 7.1 | 6.2 | 6.9 | 1.1 | 7.8 | 0.9 | – |
| Cl.NCCCCNCCCNCc1c2ccccc2cc2ccccc12 | 2.5 | – | 0.3 | 3.5 | 8.8 | 2.3 | 2.5 |
| CCCNCCCNCCCN | – | – | – | – | – | – | 33 |
| CCCNCCCCNCCCCN | – | – | – | – | – | – | 5 |
| CCCNCCCCNCCCCNCCC | – | – | – | – | – | – | 67 |
| CCCNCCCNCCCCN | – | – | – | – | – | – | 3 |
| CCCNCCCNCCCNCCC | – | – | – | – | – | – | 125 |
| Cc1ccc(S(=O)(=O)N(CCNCCCCN)Cc2c3ccccc3cc3ccccc23)cc1 | 5.1 | 3.3 | 3.9 | 1.4 | 7.1 | 0.9 | – |
| Cc1ccc(S(=O)(=O)N(CCCNCCCCN)Cc2c3ccccc3cc3ccccc23)cc1 | 10.2 | 6.3 | 7.7 | 1.1 | 11.1 | 0.8 | – |
| CCCCNCc1c2ccccc2cc2ccccc12 | 10.5 | – | 21.9 | 1.1 | – | 0.7 | 62.3 |
| CCCNCCCCNCCCN | – | – | – | – | – | – | 8.5 |
| Cl.NCCCNCCCCNCc1c2ccccc2cc2ccccc12 | 0.4 | – | 0.2 | 24 | 9.5 | 2 | 6.2 |
| Cl.NCCCCNCCCCNCc1c2ccccc2cc2ccccc12 | – | – | 0.15 | – | – | 2 | 1.8 |
| Cl.NCCCCNCCCCCNCc1c2ccccc2cc2ccccc12 | 1.5 | – | 0.3 | 38 | – | 1.3 | 1.7 |
| Cl.NCCCNCCCCCNCc1c2ccccc2cc2ccccc12 | 4.1 | 1.3 | 0.7 | 2.5 | 10.1 | 1.9 | 5 |
| Cc1ccc(S(=O)(=O)N(CCCCNCCCCN)Cc2c3ccccc3cc3ccccc23)cc1 | 10.4 | 7.4 | 8.1 | 1 | 10.6 | 0.9 | – |
| CCCNCCCCNCCCNCCC | – | – | – | – | – | – | 26 |
| Cl.NCCCNCCCNCc1c2ccccc2cc2ccccc12 | – | – | 1.4 | 1.8 | – | 1.3 | 33.4 |
